From PubChem
SIRT5 inh – SIRT5 desuccinylase inhibitors, primary screen, biochemical, fluorescence imaging, single point, set 5. NAD-dependent protein deacylase sirtuin-5, mitochondrial (Homo sapiens), Q9NXA8. Purified SirT5, succinyl-peptide AMC, trypsin-coupled fluorescence. inhibition, % at 15 µM. actives 1.1% (n = 330,000). AID 652115, 2013; in the data active = inhibition above about 15%
PGC1a acetyl inh – inhibitors of PGC1a acetylation signal, primary screen, cell-based, U2OS, AlphaScreen, inhibitor mode | AlphaScreen anti-acetyl-lysine; with virally co-expressed GCN5 acetyltransferase | AID 651687, 2012 | inhibition, % at 15.6 µM | actives 0.17% (n = 350,000);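 active = every replicate shows inhibition of at least 40%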;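 note: 0% = neutral control wells and 100% = positive control wells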
ERAP1 inh – human ERAP1 aminopeptidase inhibitors, primary screen, biochemical, single point, plate reader; actives 0.15% (n = 340,000); inhibition, % at 10.7 µM; Endoplasmic reticulum aminopeptidase 1 (Homo sapiens), Q9NZ08; recombinant ERAP1, Leu-AMC fluorescence, 60 min;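 active = mean replicate inhibition of at least 30%, or all replicates individually reaching that 30% level; inactive = mean below 30% and not every replicate reaching it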;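 note: 0% = neutral control wells and 100% = L-leucinethiol positive control wells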
Target sequence (Q9NZ08 whole entry, looked up): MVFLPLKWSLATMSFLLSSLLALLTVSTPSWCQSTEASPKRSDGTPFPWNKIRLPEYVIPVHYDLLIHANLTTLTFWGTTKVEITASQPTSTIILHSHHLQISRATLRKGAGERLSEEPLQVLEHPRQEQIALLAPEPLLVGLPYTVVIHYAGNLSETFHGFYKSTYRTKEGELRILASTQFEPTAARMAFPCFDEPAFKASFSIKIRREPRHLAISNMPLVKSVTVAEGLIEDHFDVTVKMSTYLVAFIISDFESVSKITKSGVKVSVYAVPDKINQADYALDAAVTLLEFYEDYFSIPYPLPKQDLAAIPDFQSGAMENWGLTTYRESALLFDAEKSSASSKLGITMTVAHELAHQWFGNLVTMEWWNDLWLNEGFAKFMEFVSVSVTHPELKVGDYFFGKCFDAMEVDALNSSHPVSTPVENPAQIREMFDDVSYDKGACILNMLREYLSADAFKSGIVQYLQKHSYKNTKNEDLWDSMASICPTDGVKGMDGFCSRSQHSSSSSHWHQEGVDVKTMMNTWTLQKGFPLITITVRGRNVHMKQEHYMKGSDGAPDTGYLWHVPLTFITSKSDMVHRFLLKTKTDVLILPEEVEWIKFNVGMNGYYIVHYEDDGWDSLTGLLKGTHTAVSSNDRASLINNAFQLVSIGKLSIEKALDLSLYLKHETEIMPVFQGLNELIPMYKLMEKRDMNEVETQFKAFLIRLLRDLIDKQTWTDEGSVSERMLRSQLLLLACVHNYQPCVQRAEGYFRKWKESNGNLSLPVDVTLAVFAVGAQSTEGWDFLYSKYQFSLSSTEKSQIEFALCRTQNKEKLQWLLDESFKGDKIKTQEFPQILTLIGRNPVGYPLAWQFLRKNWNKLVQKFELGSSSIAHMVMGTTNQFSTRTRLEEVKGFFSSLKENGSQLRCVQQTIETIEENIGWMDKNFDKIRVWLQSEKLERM
FN deposition inh – inhibitors of fibronectin matrix deposition, primary screen, AH1F cells, Alexa488-fibronectin fluorescence, plate reader. inhibition, % at 12.6 µM. AH1F fibroblasts, overnight. AID 743247, 2014. actives 0.086% (n = 350,000);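 active = mean inhibition across replicates of 30% or more, regardless of how many single replicates reach that level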;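 note: positive control wells lacked labelled fibronectin entirely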
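Material: AH1F fibroblasts assembling fluorescent fibronectin matrix; amount: 10000 AH1F cells/well; medium: DMEM, 2% serum; reagent: Alexa488-fibronectin, 24 nM final in well; dosing: single compound dose, delivered by pin transfer; incubation: 1 h adhesion, overnight exposure; detection: fluorescence after three HBSS washes, excitation 485 nm, emission 525 nm; measure: fibronectin deposition inhibition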
FGF22 binding – binders of human FGF22 protein, primary screen, FGF22 synaptogenesis inhibitor project, biophysical, thermal shift, single point | Fibroblast growth factor 22 (Homo sapiens), Q9HCT0 | recombinant FGF22 thermal shift, SYPRO orange fluorescence; percent of sucrose octasulfate shift, DMSO zero | activity (Tm shift, normalised), % at 9.99 µM | actives 1.5% (n = 340,000);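 active = mean Tm shift, scaled 0 neutral to 100 positive control, at about 1.3% or above, every replicate too, limit read from the data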
Starred values were filed as active, the others as inactive; / = no result given; ! = not active in a repeat. An excerpt weighted towards active compounds, which were near 2.2% of everything screened.

SMILES	SIRT5 inh	PGC1a acetyl inh	ERAP1 inh	FN deposition inh	FGF22 binding
CC(=O)NC1=NC(=O)/C(=C/c2cn(C(C)=O)nc2-c2ccccc2)S1	2	/	8	2	44*
CO[C@H]1CN(C)C(=O)c2ccc(NC(=O)Nc3cc(F)ccc3F)cc2OC[C@@H](C)NC[C@@H]1C	6	-1	-3	1	0
O=C(N[C@@H](Cc1c[nH]c2ccccc12)C(=O)O)c1ccc(Cl)cc1	0	9	6	-7	44*
O=C(CCNc1ccccc1)c1cccc([N+](=O)[O-])c1	/	/	/	5	/
Cc1ccc(S(=O)(=O)Nc2ccc3c(c2)C(=O)N([C@@H](C)CO)C[C@@H](C)[C@H](CN(C)S(=O)(=O)c2ccc(F)cc2)OCCCC[C@@H](C)O3)cc1	18*	-21	0	/	0
CNC[C@H]1OCCCC[C@@H](C)Oc2ccc(NC(=O)Nc3cccc4ccccc34)cc2C(=O)N([C@H](C)CO)C[C@H]1C	-2	8	1	/	/
COc1ccc2c3c([nH]c2c1)[C@@H](CO)N(Cc1ccccc1)CC31CN(C)C1	2	1	71*	/	0
O=S(=O)(c1ccc(F)cc1)N1CCCCN2[C@H](CO)[C@H](c3ccc(-c4ccccc4F)cc3)[C@@H]2C1	20*	0	-2	/	0
O=C(Nc1ccc(Cl)cc1)N[C@H]1CC[C@@H](CCNC(=O)c2cc(Cl)cc(Cl)c2)O[C@H]1CO	2	/	-5	15	/
CC(C)CC(=O)Nc1cccc(C(C)O)c1 (stereo not given)	-3	/	-1	-3	43*
Cc1ccc(NC(=O)CCNS(=O)(=O)c2cccs2)cc1F	-1	/	-3	-8	-1
C[C@H](NC(=O)C[C@H]1C[C@H]2c3cc(NS(C)(=O)=O)ccc3O[C@H]2[C@@H](CO)O1)c1ccccc1	-13	-13	-1	/	0
Cc1oc(-c2ccccc2Cl)nc1CN1CCCCC1c1cccnc1 (stereo not given)	-23	/	4	-11	43*
Cc1ccc(C(=O)Nc2nnc(CC(=O)N/N=C/c3ccc(O)c(O)c3)s2)cc1	3	/	0	8	0
CCOC(=O)N1CCN(Cc2c(NC(=O)c3ccco3)sc(C)c2C)CC1	-4	-8	-2	0	44*
Cc1ccccc1S(=O)(=O)N1CC(=O)N2[C@@H](CO)[C@H](c3ccc(C#CCC4CCCC4)cc3)[C@@H]2C1	16*	-3	2	/	/
CC(C)(C)[S@@](=O)N1Cc2cc(C(=O)N3CCOCC3)nc(-c3cccc(Br)c3)c2[C@H]1CCO	4	/	2	-16	/
COc1ccc(S(=O)(=O)N2CCC3(CC2)CN(Cc2ccccc2OC)[C@@H](CO)c2[nH]c4cc(OC)ccc4c23)cc1	3	/	0	/	0
C[C@@H]1CN([C@@H](C)CO)C(=O)Cc2cc(NC(=O)c3ccncc3)ccc2O[C@@H]1CN(C)C(=O)Nc1ccc(C(F)(F)F)cc1	2	6	1	/	0
Cc1ccc(C(C)(C)C)cc1S(=O)(=O)N1CC(=O)Nc2ccccc21	-3	-19	2	1	0
CCOC(=O)[C@]12CCCC=C1N(Cc1ccc(Cl)cc1Cl)C(=O)[C@H](CC(=O)NCc1cccc(C(F)(F)F)c1)C2	1	/	3	2	1
O=C(Nc1ccc(Cl)cc1)N1C[C@@H]2[C@H](c3ccccc31)[C@H](CO)N2C(=O)c1cccnc1	-3	2	-1	1	/
COc1ccccc1NCC(=O)Nc1cc(S(=O)(=O)N2CCOCC2)ccc1N1CCOCC1	1	-1	3	0	0
O=C(C[C@H]1CC[C@H]2[C@@H](COC[C@@H](O)CN2S(=O)(=O)c2ccccc2)O1)Nc1ccc(-c2ccccc2)cc1	18*	-4	2	2	0
Cc1oc(-c2ccc3ccccc3c2)nc1CN(C)C(C)c1ccncn1 (stereo not given)	-1	/	-2	-2	44*
SMILES	SIRT5 inh	PGC1a acetyl inh	ERAP1 inh	FN deposition inh	FGF22 binding
Cc1c(C(C)C)c(=O)n(-c2ccc(S(=O)(=O)NC3CCCCC3)cc2)n1C	1	0	0	-5	0
COc1ccc([Si](C)(C)[C@H]2[C@H](CCO)O[C@@]3(C(=O)N(Cc4ccccc4)c4ccc(N5CCC5=O)cc43)[C@@H]2C)cc1	17*	5	-2	/	-1
C[C@@H]1CN([C@@H](C)CO)C(=O)c2cc(NC(=O)Nc3cccc4ccccc34)ccc2O[C@@H](C)CCCCO[C@H]1CN(C)S(=O)(=O)c1ccc(F)cc1	1	-3	-1	-4	0
CC(C)NC(=O)N(C)C[C@@H]1OCc2cnnn2CCCC(=O)N([C@@H](C)CO)C[C@H]1C	26*!	-2	-3	6	0
Cc1ccc(S(=O)c2ccc([N+](=O)[O-])c3nonc23)cc1 (stereo not given)	15*	-5	20	-4	1
Cc1ccc(S(=O)(=O)N(C)C[C@H]2OCc3cn(nn3)CCCC(=O)N([C@@H](C)CO)C[C@@H]2C)cc1	20*!	18	7	15	0
CS(=O)(=O)NCCOc1ccc(S(=O)(=O)NCCOc2ccccc2)cc1	1	1	-2	-1	0
COc1ccc2c(c1)CCC1=C2NC(=S)NC1c1ccc(N(C)C)cc1 (stereo not given)	15*	/	-8	-1	0
NC(=O)NC(=O)COC(=O)CC12CC3CC(CC(C3)C1)C2	5	/	3	/	44*
N#CCCN(C(=O)COC(=O)c1ccc2c(c1)NC(=O)CS2)c1ccc2c(c1)OCCO2	37*	0	1	0	/
N/C(=N\OC(=O)c1ccco1)c1ccccc1	/	8	/	-5	/
CN1CCN(C(=O)C[C@@H]2C[C@@H]3c4cc(NC(=O)C5CCOCC5)ccc4O[C@@H]3[C@H](CO)O2)CC1	4	-11	-1	6	0
Cc1cc(C)n(CC(=O)NNC(=O)COc2ccc(Cl)cc2Cl)n1	15*	1	1	2	0
COc1cccc(/C=C/C(=O)OCC(=O)NC2CCCCCCC2)c1	/	4	1	8	26*
CC(C)(C)c1ccc2c(c1)C(=O)c1ccccc1C2=O	-4	-2	6	-6	0
O=C(CNS(=O)(=O)N1CCOCC1)N/N=C/c1cccnc1	-2	-3	-8	-1	44*
CCOC(=O)c1sc2nc(N3CCOCC3)c3c(c2c1N)CCC3	/	-18	/	3	/
COc1ccc(S(=O)(=O)N(C)C[C@H]2OCCCC[C@@H](C)Oc3ccc(NS(=O)(=O)c4ccc(Cl)cc4)cc3C(=O)N([C@@H](C)CO)C[C@H]2C)cc1	16*	-5	2	6	0
O=C(N[C@H]1CC[C@@H](CCn2cc(C3(O)CCCC3)nn2)O[C@@H]1CO)C1CCC1	0	-5	2	/	0
O=C(Nc1ccc(CN2CCOCC2)cc1)c1ccc(F)cc1	-1	54*	-4	-8	0
Cc1[nH]c2ccccc2c1C(=O)C(=O)N1CCN(c2ccccc2Cl)CC1	34*	-3	1	8	0
C[C@@H]1CN([C@@H](C)CO)C(=O)c2cc(NC(=O)C3CCCCC3)ccc2O[C@H]1CN(C)Cc1ccc(Oc2ccccc2)cc1	/	3	/	/	/
